Pf Dd2 growth = P. falciparum Dd2 growth inhibitors, primary screen, SYBR Green fluorescence, single dose replicates; 72 h; stronger effect = lower value; activity change, % at 10 µM; 94,000 compounds, 2.3% hits; AID 1159554, 2015; in the data active = activity change below about -80%; inconclusive = no clear call, values can overlap the other calls
GASC1 inh = inhibitors of GASC-1 (KDM4C) histone demethylase, primary screen, biochemical, single concentration HTS; GST-KDM4C 2-372, H3K9me3 peptide, LANCE TR-FRET; 96,000 compounds, 0.15% hits; Lysine-specific demethylase 4C (Homo sapiens), Q9H3R0; AID 720574, 2013; inhibition, % at 12.5 µM;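 active = mean replicate inhibition above about 25%, with at least 55% of replicates also reaching it, limit read from the data, passing the limit was not always enough; inconclusive = only one of those two conditions met; inactive = neither condition met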
Target sequence (Q9H3R0 2-372 limits assumed): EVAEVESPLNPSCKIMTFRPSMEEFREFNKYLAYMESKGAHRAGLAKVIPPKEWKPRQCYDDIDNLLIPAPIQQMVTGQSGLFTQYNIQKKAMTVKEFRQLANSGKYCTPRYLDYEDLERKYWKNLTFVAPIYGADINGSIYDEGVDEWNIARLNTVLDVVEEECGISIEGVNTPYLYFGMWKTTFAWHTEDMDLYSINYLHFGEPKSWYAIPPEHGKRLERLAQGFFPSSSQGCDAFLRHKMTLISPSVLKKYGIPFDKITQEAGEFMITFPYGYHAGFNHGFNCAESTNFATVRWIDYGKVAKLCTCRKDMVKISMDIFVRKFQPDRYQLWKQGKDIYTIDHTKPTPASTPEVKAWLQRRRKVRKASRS
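Material: GST-tagged GASC-1 (JMJD2C) catalytic fragment, aa 2-372 / Quantity: enzyme final amount 10 nM / Medium: HEPES buffer, pH 7.5, plus ascorbate / Doses: one test concentration per compound / Incubation: 30 min reaction, 60 min detection, RT / Measured by: LANCE TR-FRET / Read-out: inhibition from TR-FRET ratio decrease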
T cruzi growth-1 = T. cruzi intracellular proliferation inhibitors, primary screen, cell-based, beta-gal Tulahuen parasites, NIH3T3 host, luminescence; 77,000 compounds, 5.9% hits; inhibition, % at 8.34 µM; T. cruzi beta-gal in NIH3T3, GalScreen luminescence, 90 h; AID 624255, 2012;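 active = mean inhibition above about 93%, with at least 55% of replicates each passing it, limit read from the data, passing the limit was not always enough; inconclusive = only one of those two conditions holds; inactive = neither condition holds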
IDH1 R132H inh = inhibitors of IDH1 R132H reductase, primary screen, biochemical, plate reader, single point; AID 624101, 2012; Isocitrate dehydrogenase [NADP] cytoplasmic (Homo sapiens), O75874; inhibition, % at 10 µM; diaphorase/resazurin fluorescence, 60 min; 70,000 compounds, 0.18% hits; in the data active = inhibition above about 34%; inconclusive = no clear call, values can overlap the other calls; inactive = below about 11%;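 note: 0% = DMSO and 100% = no enzyme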
T cruzi growth-2 = T. cruzi intracellular proliferation inhibitors, confirmation, cell-based, NIH3T3 host, beta-gal parasite, luminescence, cherry-pick. 5,600 compounds, 72% hits. T. cruzi beta-gal in NIH3T3, GalScreen luminescence, 90 h. AID 651739, 2012. shares compounds with T cruzi growth-1. inhibition, % at 8.35 µM;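 active = mean replicate inhibition above about 95% and at least 55% of replicates individually reaching it, limit read from the data; inconclusive = only one of the two criteria is met; inactive = neither criterion is met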
T cruzi growth-3 = inhibitors of intracellular T. cruzi replication, confirmation, NIH3T3 host cells, beta-gal parasites, cherry-pick, set 2; inhibition, % at 2.09 µM; T. cruzi beta-gal in NIH3T3, GalScreen luminescence, 90 h; 5,600 compounds, 21% hits; shares compounds with T cruzi growth-1;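 active = mean inhibition above about 95%, with at least 55% of replicates also reaching it, limit read from the data; inconclusive = meets just one of the two conditions; inactive = meets neither condition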;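 note: plate controls were neutral control median for no effect and positive control median for full effect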
3T3 cytotox = cytotoxicity in mouse NIH/3T3 fibroblasts, confirmation, cytotoxicity control for T. cruzi proliferation inhibitor project, cell-based, cherry-pick, single point | 5,600 compounds, 14% hits | AID 651742, 2012 | shares compounds with T cruzi growth-1 | NIH/3T3 viability, CellTiter-Glo ATP luminescence, 90 h | cytotoxicity (signal decrease), % at 8.35 µM;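 active = mean signal decrease across replicates above about 35% based on untreated-well scatter, with enough replicates individually passing, limit read from the data; inconclusive = no rule stated though some were filed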;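 note: 0% = median of neutral control wells and 100% = median of positive control wells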
NIH3T3 tox 2 = NIH/3T3 fibroblast cytotoxicity, confirmation, cytotoxicity control, cell-based, cherry-pick, single point, set 2 | shares compounds with T cruzi growth-1 | NIH/3T3 viability, CellTiter-Glo ATP luminescence, 90 h | inhibition, % at 24.9 µM | 5,600 compounds, 56% hits;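 active = mean loss of cell viability signal at or above a set limit, and enough replicates individually reaching it; inconclusive = meets only the mean limit or only the replicate share; inactive = meets neither condition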;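 note: 0% = median of neutral control wells and 100% = median of positive control wells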
The depositor's hits bear a star; ? = inconclusive; . = not tested or not shown. The list is not random: actives were taken first. Their share in the collection is about 5.8%.

SMILES	Pf Dd2 growth	GASC1 inh	T cruzi growth-1	IDH1 R132H inh	T cruzi growth-2	T cruzi growth-3	3T3 cytotox	NIH3T3 tox 2
C[C@@H]1CN([C@@H](C)CO)C(=O)c2cccc(NC(=O)Nc3ccc(F)cc3)c2O[C@H]1CN(C)Cc1ccc(Cl)c(Cl)c1	-30.6	-5.3	70.8	.	.	.	.	.
Cn1c(SCC(=O)Nc2ccc(Oc3ccccc3)cc2)nnc1-c1ccccn1	.	.	.	0.0	.	.	.	.
C[C@H](CO)N1C[C@H](C)[C@@H](CN(C)Cc2ccc(Oc3ccccc3)cc2)Oc2c(NC(=O)Nc3ccc(F)cc3)cccc2C1=O	-18.2	-2.1	125.9*	1.3	72.5	-6.3	-24.6	-7.4
COc1ccc(-c2nc3ccccc3s2)cc1NC(=S)NC(=O)COc1ccc(C)cc1	.	.	.	0.5	.	.	.	.
C[C@H]1CN([C@@H](C)CO)C(=O)c2cccc(NC(=O)Nc3ccc(C(F)(F)F)cc3)c2O[C@@H]1CN(C)Cc1ccc(Oc2ccccc2)cc1	-33.1	5.9	126.8*	0.1	95.8*	67.0	23.0	105.2*
C[C@H](CO)N1C[C@H](C)[C@H](CN(C)Cc2ccc(-c3ccccc3)cc2)Oc2cc(C#CC(C)(C)O)ccc2S1(=O)=O	-54.0	-1.6	121.7*	.	91.6	115.7*	51.1*	104.0*
C[C@@H]1CN([C@H](C)CO)S(=O)(=O)c2ccc(C3=CCCC3)cc2O[C@@H]1CN(C)CC1CC1	-31.2	-1.1	63.5	-1.0	.	.	.	.
CN1C(=O)c2cc(NC(=O)c3ccc(F)c(F)c3)ccc2OC[C@H]2O[C@H](CC(=O)N[C@H]3CCN(Cc4ccccc4)C3)CC[C@H]21	.	-1.5	101.8*	.	107.0*	64.7	4.9	22.0
CC(C)CC#Cc1ccc2c(c1)O[C@@H](CN(C)C(=O)NC1CCCC1)[C@@H](C)CN([C@@H](C)CO)S2(=O)=O	-21.4	-1.3	120.1*	-0.2	100.9*	83.6	-19.2	104.1*
COC(=O)c1ccccc1NC(=O)c1ccc(NS(=O)(=O)c2cccc3cccnc23)cc1	.	.	.	0.0	.	.	.	.
N[C@H]1CC[C@H](CCn2cc(C3CCCCC3)nn2)O[C@@H]1CO	-13.6	-0.5	-42.9	0.1	.	.	.	.
C[C@@H]1CCCCO[C@H](CN(C)C(=O)c2ccccc2)[C@H](C)CN([C@H](C)CO)C(=O)c2cc(NS(=O)(=O)c3ccc(Cl)cc3)ccc2O1	-21.0	-0.1	57.3	-0.4	.	.	.	.
C[C@@H]1CN([C@@H](C)CO)S(=O)(=O)c2ccc(C3=CCCCC3)cc2O[C@@H]1CN(C)S(=O)(=O)c1ccc(F)cc1	-34.0	-0.2	120.5*	.	97.8*	84.1	23.6	74.8*
C[C@H](C[C@@H](O)[C@](C)(O)[C@H]1CC[C@@]2(O)C3=CC(=O)[C@@H]4C[C@@H](O)[C@@H](O)C[C@]4(C)C3CC[C@]12C)C(C)(C)O (stereo partly specified)	.	.	.	1.3	.	.	.	.
Cc1ccc(S(=O)(=O)Nc2ccc(Br)cc2CNc2nc3ccccc3n2C)cc1	.	.	.	0.3	.	.	.	.
COc1cc(Cc2nccc3cc(OC)c(OC)cc23)c(NC(=O)c2cc(F)c(F)cc2Cl)cc1OC	.	.	.	0.3	.	.	.	.
C[C@H]1CN([C@@H](C)CO)S(=O)(=O)c2ccc(C3=CCCCC3)cc2O[C@H]1CN(C)S(=O)(=O)c1ccc(F)cc1	-83.1*	-2.5	125.4*	.	108.8*	104.6*	-10.0	49.7*
C[C@H](CO)N1C[C@H](C)[C@@H](CN(C)S(=O)(=O)c2ccccc2)OCCCC[C@H](C)Oc2ccc(NC(=O)Nc3ccc(F)cc3)cc2C1=O	-61.3	-1.3	108.7*	0.9	106.4*	58.6	-2.7	14.0

From PubChem
